In ChEMBL document CHEMBL1131215, “Anhydrolide macrolides. 1. Synthesis and antibacterial activity of 2,3-anhydro-6-O-methyl 11,12-carbamate erythromycin A analogues” (1998) one finds MIC data, which are given here for one compound.

SMILES strings stand for the structures. Converted amounts (≈) assume the structure as drawn.

What all share (format): functional
A short description of assay [1]: In vitro antibacterial activity against A-5278 strain of Staphylococcus aureus. As to conditions: Staphylococcus aureus. An outline of the steps:
(§1)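 MIC determined by standard agar dilution; values in μg/mL.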

The test system of assay [2] is Staphylococcus aureus. Description: In vitro antibacterial activity against 6538P strain of Staphylococcus aureus. The note with it: Staphylococcus aureus. An outline of the steps:
as §1

Assay [3] deals with Haemophilus influenzae. Description: In vitro antibacterial activity against DILL strain of Haemophilus influenzae. An outline of the steps:
as §1

For assay [4], the system named is Streptococcus pneumoniae. The assay can be described thus: In vitro antibacterial activity against ATCC 6303 strain of Streptococcus pneumoniae. The note with it: Streptococcus pneumoniae, ATCC 6303. An outline of the steps: as §1
Assay [5] concerns Streptococcus pyogenes. The assay can be described thus: In vitro antibacterial activity against PIU 2548 strain of Streptococcus pyogenes. As to conditions: Streptococcus pyogenes. An outline of the steps:
as §1

In assay [6] the test system is Streptococcus pyogenes. Description: In vitro antibacterial activity against 930 strain of Streptococcus pyogenes. The note with it: Streptococcus pyogenes. An outline of the steps: as §1
For assay [7], the system named is Streptococcus pneumoniae. Description: In vitro antibacterial activity against 5649 strain of Streptococcus pneumoniae. As to conditions: Streptococcus pneumoniae. An outline of the steps:
as §1

For assay [8], the system named is Staphylococcus aureus. The assay can be described thus: In vitro antibacterial activity against A5177 strain of Staphylococcus aureus. The note with it: Staphylococcus aureus. An outline of the steps:
as §1

Assay [9] concerns Streptococcus pneumoniae. The assay can be described thus: In vitro antibacterial activity against Streptococcus pneumoniae 5979. An outline of the steps:
as §1

For the compound `CC[C@H]1OC(=O)/C(C)=C/[C@H](C)[C@@H](O[C@@H]2O[C@H](C)C[C@H](N(C)C)[C@H]2O)[C@@](C)(OC)C[C@@H](C)C(=O)[C@H](C)[C@H]2N(CCc3ccccc3)C(=O)O[C@]12C`, the MIC in assay [1] stood at 50 µg/mL (≈ 71.3 µM); in [2] it was 0.39 µg/mL (≈ 0.556 µM); in [3], 32 µg/mL (≈ 45.7 µM); in assay [4], 0.03 µg/mL (≈ 0.0428 µM); in assay [5] it was 0.01 µg/mL (≈ 0.0143 µM); in assay [6], 25 µg/mL (≈ 35.7 µM). Moreover, the MIC in assay [7] turned out to be 1 µg/mL (≈ 1.43 µM); in [8], 0.1 µg/mL (≈ 0.143 µM); in assay [9] it was 64 µg/mL (≈ 91.3 µM).
